Screening data (PubChem BioAssay)
M4 PAM – positive allosteric modulators of human muscarinic M4 receptor; P08173; CHO-K1 hM4/Gqi5, Fluo-8 calcium fluorescence, ACh EC20; 0% = ACh EC20, 100% = maximal ACh; activation, % at 3 µM; actives 0.4% (n = 360,000);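 active = activation above its plate's cutoff, the mean activation of sample wells plus 3 SD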
Target sequence (P08173 whole entry, looked up): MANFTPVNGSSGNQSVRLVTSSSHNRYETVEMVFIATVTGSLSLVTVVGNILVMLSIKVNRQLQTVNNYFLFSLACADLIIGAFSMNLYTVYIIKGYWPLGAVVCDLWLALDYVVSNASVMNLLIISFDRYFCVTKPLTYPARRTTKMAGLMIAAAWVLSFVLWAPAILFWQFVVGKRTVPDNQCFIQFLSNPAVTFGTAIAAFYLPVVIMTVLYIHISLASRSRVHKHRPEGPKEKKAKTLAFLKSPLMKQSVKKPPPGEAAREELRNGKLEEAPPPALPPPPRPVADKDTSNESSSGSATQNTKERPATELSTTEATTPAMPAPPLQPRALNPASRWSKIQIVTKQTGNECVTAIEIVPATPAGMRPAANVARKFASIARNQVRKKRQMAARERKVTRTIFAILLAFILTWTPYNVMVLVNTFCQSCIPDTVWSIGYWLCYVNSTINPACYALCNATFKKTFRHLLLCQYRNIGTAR
CHRM4 antagonist – antagonists of human muscarinic M4 receptor (CHRM4) | inhibition, % at 3 µM | AID 624125 | P08173 | actives 0.73% (n = 360,000) | CHO-hM4 cells, ACh EC80, Fluo-8 calcium fluorescence;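 active = inhibition above its plate's cutoff, the mean inhibition of sample wells plus 3 SD, cut at about 27% in these data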;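 also: 0% = acetylcholine EC80 with DMSO and 100% = DMSO without agonist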
CHRM5 agonist – CHRM5 agonism in calcium assay; P08912; activation, % at 3 µM; actives 0.19% (n = 360,000); CHO-K1 hM5 cells, Fluo-8 calcium fluorescence; 0% DMSO wells, 100% maximal acetylcholine response; AID 624037;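 active = activation above the run's mean over test compounds plus 3 SD, cut at about 23% in these data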;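 also: signal is peak over basal fluorescence ratio across the kinetic read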
M5 PAM – potentiates acetylcholine response at human M5 receptor. P08912. CHO-K1 hM5, Fluo-8 calcium, ACh EC20 PAM; 0% = ACh EC20, 100% = ACh EC100. activation, % at 3 µM. actives 0.3% (n = 360,000);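 active = activation above the run cutoff, the mean activation of all test compounds plus 3 SD, cut at about 18% in these data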
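system = human M5 receptor in CHO-K1 cells | reagent = EC20 acetylcholine as agonist stimulus | compound dosing = single-point, 3 µM nominal | incubation = Fluo-8 loading 80 min at 37 °C plus 30 min room temperature | detection = Fluo-8 calcium dye fluorescence, kinetic read | benchmarks = low control EC20 acetylcholine (0%), high control EC100 acetylcholine (100%)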
CHRM5 antagonist – antagonists of human muscarinic M5 receptor (CHRM5). AID 624040. actives 0.59% (n = 360,000). CHO-hM5 cells, Fluo-8 calcium fluorescence, ACh EC80. inhibition, % at 3 µM;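 active = inhibition above a per-plate cutoff, the mean of that plate's test compounds plus 3 SD, cut at about 27% in these data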;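 also: 0% = acetylcholine EC80 with DMSO and 100% = DMSO without agonist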
CHRM4 agonist – CHRM4 agonism in calcium assay; P08173; CHO-K1 hM4/Gqi5, Fluo-8 calcium fluorescence; vehicle 0%, full acetylcholine response 100%; activation, % at 3 µM; actives 0.14% (n = 360,000); AID 624127;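 active = activation above the run mean over all test wells plus 3 SD, cut at about 32% in these data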;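 also: peak over basal fluorescence ratio per well then scaled between controls; 0% = DMSO wells and 100% = acetylcholine at EC100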
Active calls of the source: *. The list is not random: actives were taken first. Their share in the collection is about 1.9%.

SMILES | M4 PAM | CHRM4 antagonist | CHRM5 agonist | M5 PAM | CHRM5 antagonist | CHRM4 agonist
Cc1cc(F)ccc1NC(=O)C1CSC2(C)CCC(=O)N12 (centres undefined) | -1.0 | -4.3 | -1.5 | 7.5 | -4.7 | -0.1
C(=C\c1ccccc1)/CN1CCN(C(c2cccs2)c2nnnn2-c2ccc3c(c2)OCCO3)CC1 (centres undefined) | -15.7 | 29.3* | -7.4 | -22.7 | 70.0* | 4.4
COc1ccc(C2Cc3ccccc3C(=O)O2)cc1 (centres undefined) | -3.8 | 17.0 | -3.3 | -3.3 | -0.5 | -1.3
Cc1cccc(OCc2nnc(SCC(=O)N(C(C)C)C(C)C)n2Cc2ccco2)c1C | 13.5 | -3.3 | -1.3 | 15.3 | 6.6 | 0.0
O=C(CC1C=CCC1)Nc1ccccc1 (centres undefined) | 8.5 | -8.8 | 2.5 | 20.5* | -6.0 | 0.9
O=C(O)Cn1c(=O)cnc2ccccc21 | 5.5 | 26.6* | -3.0 | 0.4 | 11.3 | 1.8
CCN(C1CCCCC1)S(=O)(=O)c1ccc(S(=O)(=O)NCCc2ccncc2)cc1 | -9.3 | 9.0 | 0.9 | -9.9 | -0.6 | 4.9
COc1ccc(NC(=O)Nc2ccc3c(c2)N(C)C(=O)CS3)cc1OC | -0.7 | -10.3 | 3.1 | -13.2 | 4.1 | 16.6
CC(C)CNC(=O)C1(C)CCCCCN1C(=O)c1csnn1 (centres undefined) | 18.8* | -18.1 | -0.2 | 1.7 | 3.9 | 0.7
CC(C)(C)C1(C)OC(=O)C(=Cc2ccc(OCC(=O)Nc3ccccc3)cc2)C(=O)O1 (centres undefined) | 30.1* | -16.8 | -1.3 | 14.8 | -5.4 | 3.1
Cc1ccc(CC2SC(N)=NC2=O)cc1 (centres undefined) | 19.8* | -11.6 | 2.2 | 11.6 | 1.8 | 1.2
Cc1ccc(SCCNS(C)(=O)=O)cc1 | 13.7 | -3.2 | -2.9 | 21.5* | -5.9 | 0.9
Cc1ccc(S(=O)(=O)N2CCCC2)cc1C(=O)NC1CCCCC1 | -1.1 | -0.8 | -2.9 | 5.5 | -1.9 | 0.9
Cc1noc(C)c1C(=O)N(CC(=O)Nc1ccc(Cl)c(C(F)(F)F)c1)Cc1ccco1 | 0.7 | -9.2 | 4.3 | -4.3 | 4.8 | 8.1
COC(=O)c1ccccc1NC(=O)c1onc(C)c1Cl | 2.2 | 0.6 | -1.6 | 3.7 | 2.1 | -0.5
CN1C2CCC1CC(OC(=O)c1c[nH]c3ccccc13)C2 (centres undefined) | -1.4 | -10.1 | -1.2 | -6.5 | 2.3 | 0.0
O=C(Nc1ccccc1C(=O)O)c1cc(S(=O)(=O)Nc2ccccc2)ccc1Cl | 15.7* | -8.8 | 4.7 | 12.2 | -4.4 | -1.9
O=C(Nc1cccc(-c2cnc3ccccc3n2)c1)c1cccc(NC(=O)c2ccco2)c1 | -24.5 | 41.6* | 3.7 | -17.6 | 25.9 | 20.1
CC(=O)Nc1ccc(S(=O)(=O)N(C)c2ccc(OCCOc3cccc(C)c3)cc2)cc1 | -7.6 | 38.7* | 4.1 | -36.6 | 24.1 | 19.4
CSc1ncc2[nH]c(C(O)c3ccccc3)nc2n1 (centres undefined) | 18.0* | -10.2 | 6.1 | -11.5 | 16.7 | 10.3
CC(C)c1ccc(NC(=O)CCS(=O)(=O)c2cccc3nonc23)cc1 | 1.9 | -4.3 | -2.4 | 3.6 | -4.7 | 5.0
Cc1cc(C(=O)OCC(=O)N2CC(C)OC(C)C2)c(C)n1-c1ccccc1 (centres undefined) | 11.1 | -3.2 | 3.3 | 5.5 | -1.7 | 1.2
Cc1cc(/C=C(\C#N)C(=O)NC2CCCCCC2)c(C)n1C | 23.2* | 6.0 | 0.1 | 3.8 | -4.6 | 0.9
Cc1onc(-c2ccccc2Cl)c1C(=O)N1CCOC12CCCCC2 | 19.0* | -17.0 | 2.5 | 13.6 | 4.2 | 1.6
CN(Cc1ccccc1)C1=CC(=[N+]2CCCCC2)CC(C)(C)C1 | -39.3 | 54.0* | -19.4 | -24.2 | 25.2 | 4.5
CCCNC(=O)c1ccc(N2CCC3(CC2)CC(c2cccc(Br)c2)=NO3)c([N+](=O)[O-])c1 | -7.7 | 33.2* | 1.8 | -26.3 | 17.5 | 11.4
CCN1C(=O)[C@@H]2Cc3c([nH]c4ccccc34)C(c3ccc(OC)cc3)N2C1=S (some centres undefined) | -16.7 | 33.9* | -1.1 | -18.0 | 28.8* | 17.9
